Reference: ChEMBL document CHEMBL1629577, “Activity of T-705 in a hamster model of yellow fever virus infection in comparison with that of a chemically related compound, T-1106” (Antimicrob Agents Chemother, 2009)
Active and inactive are the calls of the source. The rule behind the calls is not given here.

Experiments:
[1] = test system: Yellow fever virus; test: Antiviral activity against 10^2 CCID50 Yellow fever virus Jimenez infected in syrian golden hamster assessed as mean day of death […] at 32 mg/kg/day, po administered twice daily for 8 days started 4 hrs prior to viral infection relative to control; type: functional
[2] = test system: Yellow fever virus; test: Antiviral activity against Yellow fever virus 17D infected in African green monkey Vero cells assessed as inhibition of virus induced cytopathic effect by microscopic analysis; type: functional, cell-based
[3] = test system: Yellow fever virus; test: Antiviral activity against Yellow fever virus 17D infected in African green monkey Vero cells assessed as inhibition of virus induced cytopathic effect […] by NR dye uptake assay; type: functional, cell-based
[4] = Selectivity index, ratio of CC50 for African green monkey vero cells to EC90 for Yellow fever virus 17D; type: toxicity, cell-based; settings: read-out: Selectivity Index
Method in brief: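 SI was calculated as the CC50 in uninfected Vero cells divided by the EC90 from the YFV 17D virus yield reduction assay in Vero cells.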

[5] = test system: Yellow fever virus; test: Antiviral activity against Yellow fever virus 17D infected in African green monkey Vero cells assessed as inhibition of virus induced cytopathic effect by luciferase reporter gene assay; type: functional, cell-based
[6] = test system: Yellow fever virus; test: Antiviral activity against 10^2 CCID50 Yellow fever virus Jimenez infected in syrian golden hamster assessed as serum ALT level at 32 mg/kg/day, po administered twice daily for 8 days started 4 hrs prior to viral infection; type: functional
[7] = test system: Yellow fever virus; test: Antiviral activity against Yellow fever virus 17D infected in African green monkey Vero cells assessed as time required for inhibition of viral replication at 6400 uM up to 12 hrs post-viral infection; type: functional, cell-based
[8] = test system: Yellow fever virus; test: Antiviral activity against 10^2 CCID50 Yellow fever virus Jimenez infected in syrian golden hamster assessed as mean day of death […] at 10 mg/kg/day, po administered twice daily for 8 days started 4 hrs prior to viral infection relative to control; type: functional
[9] = Cytotoxicity against African green monkey Vero cells by luciferase-based cell viability assay; settings: chlorocebus sabaeus
Method in brief: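 Uninfected Vero cells exposed to compound were assayed for ATP content by luminescence (Cell-Titer Glo) to derive the CC50.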

[10] = test system: Yellow fever virus; test: Antiviral activity against 10^2 CCID50 Yellow fever virus Jimenez infected in syrian golden hamster assessed as serum survival of animal at 32 mg/kg/day, po administered twice daily for 8 days started 4 hrs prior to viral infection; type: functional, organism-based
[11] = test system: Yellow fever virus; test: Antiviral activity against Yellow fever virus 17D infected in African green monkey Vero cells assessed as reduction in virus yield; type: functional
Method in brief: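 Virus yield reduction in Vero cells infected with YFV 17D after compound exposure, with progeny virus titred by CCID50. The EC90 was averaged over separate experiments.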

[12] = test system: Yellow fever virus; test: Antiviral activity against 10^2 CCID50 Yellow fever virus Jimenez infected in syrian golden hamster assessed as reduction in viral titer in liver at 32 mg/kg/day administered twice daily for 8 days started 6 days post infection by quantitative RT-PCR analysis; type: functional
[13] = test system: Syrian golden hamster; test: Toxicity in syrian golden hamster infected with 10^2 CCID50 Yellow fever virus Jimenez assessed as weight change at 32 mg/kg/day, po administered twice daily for 8 days started 4 hrs prior to viral infection relative to control; type: organism-based, Mesocricetus auratus; design: route oral; settings: in vivo
[14] = test system: Syrian golden hamster; test: Toxicity in syrian golden hamster infected with 10^2 CCID50 Yellow fever virus Jimenez assessed as weight change at 100 mg/kg/day, po administered twice daily for 8 days started 4 hrs prior to viral infection; type: organism-based, Mesocricetus auratus; design: route oral; settings: in vivo
[15] = test system: Syrian golden hamster; test: Toxicity in syrian golden hamster infected with 10^2 CCID50 Yellow fever virus assessed as weight change in non surviving animals at 400 mg/kg/day, po BID administered for 8 days started 5 days post viral challenge; type: organism-based, Mesocricetus auratus; design: route oral; settings: in vivo
[16] = test system: Syrian golden hamster; test: Toxicity in syrian golden hamster infected with 10^2 CCID50 Yellow fever virus Jimenez assessed as weight change at 400 mg/kg/day, po administered twice daily for 8 days started 4 hrs prior to viral infection relative to control; type: organism-based, Mesocricetus auratus; design: route oral; settings: in vivo
[17] = test system: Syrian golden hamster; test: Toxicity in syrian golden hamster infected with 10^2 CCID50 Yellow fever virus Jimenez assessed as weight change at 400 mg/kg/day, po administered twice daily for 8 days started 1 day post viral infection; type: organism-based, Mesocricetus auratus; design: route oral; settings: in vivo
[18] = test system: Syrian golden hamster; test: Toxicity in syrian golden hamster assessed as number of animals alive at 400 mg/kg/day, po BID administered for 8 days; type: organism-based, Mesocricetus auratus; design: route oral; settings: in vivo, 192 h
Method in brief: (§1)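 Uninfected toxicity-control hamsters, three per group, were dosed p.o. in 0.4% carboxymethyl cellulose twice daily, 12 h apart, for 8 days. Deaths were recorded daily. Body weights were taken at 0, 3 and 6 dpi.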

[19] = test system: Syrian golden hamster; test: Toxicity in syrian golden hamster infected with 10^2 CCID50 Yellow fever virus Jimenez assessed as weight change at 400 mg/kg/day, po administered twice daily for 8 days started 4 day post viral infection; type: organism-based, Mesocricetus auratus; design: route oral; settings: in vivo
[20] = test system: Syrian golden hamster; test: Toxicity in syrian golden hamster assessed as weight change at 400 mg/kg/day, po BID administered for 8 days; type: organism-based, Mesocricetus auratus; design: route oral; settings: in vivo, 192 h; method in brief: as §1
[21] = test system: Syrian golden hamster; test: Toxicity in syrian golden hamster infected with 10^2 CCID50 Yellow fever virus assessed as weight change in surviving animals at 400 mg/kg/day, po BID administered for 8 days started 5 days post viral challenge; type: organism-based, Mesocricetus auratus; design: route oral; settings: in vivo
[22] = test system: Syrian golden hamster; test: Toxicity in syrian golden hamster infected with 10^2 CCID50 Yellow fever virus assessed as weight change in non surviving animals at 400 mg/kg/day, po BID administered for 8 days started 4 days post viral challenge; type: organism-based, Mesocricetus auratus; design: route oral; settings: in vivo
[23] = test system: Syrian golden hamster; test: Toxicity in syrian golden hamster infected with 10^2 CCID50 Yellow fever virus assessed as weight change in surviving animals at 400 mg/kg/day, po BID administered for 8 days started 4 days post viral challenge; type: organism-based, Mesocricetus auratus; design: route oral; settings: in vivo
[24] = test system: Syrian golden hamster; test: Toxicity in syrian golden hamster infected with 10^2 CCID50 Yellow fever virus Jimenez assessed as weight change at 400 mg/kg/day, po administered twice daily for 8 days started 3 day post viral infection; type: organism-based, Mesocricetus auratus; design: route oral; settings: in vivo
[25] = test system: Syrian golden hamster; test: Toxicity in syrian golden hamster infected with 10^2 CCID50 Yellow fever virus Jimenez assessed as weight change at 400 mg/kg/day, po administered twice daily for 8 days started 5 day post viral infection; type: organism-based, Mesocricetus auratus; design: route oral; settings: in vivo
[26] = test system: Syrian golden hamster; test: Toxicity in syrian golden hamster infected with 10^2 CCID50 Yellow fever virus Jimenez assessed as weight change at 200 mg/kg/day, po administered twice daily for 8 days started 4 hrs prior to viral infection relative to control; type: organism-based, Mesocricetus auratus; design: route oral; settings: in vivo
[27] = test system: Syrian golden hamster; test: Toxicity in syrian golden hamster infected with 10^2 CCID50 Yellow fever virus Jimenez assessed as weight change at 400 mg/kg/day, po administered twice daily for 8 days started 2 day post viral infection; type: organism-based, Mesocricetus auratus; design: route oral; settings: in vivo
[28] = test system: Yellow fever virus; test: Antiviral activity against 10^2 CCID50 Yellow fever virus Jimenez infected in syrian golden hamster assessed as serum survival of animal at 50 mg/kg/day, po administered twice daily for 8 days started 4 hrs prior to viral infection; type: functional, organism-based
[29] = test system: Syrian golden hamster; test: Toxicity in syrian golden hamster infected with 10^2 CCID50 Yellow fever virus Jimenez assessed as weight change at 10 mg/kg/day, po administered twice daily for 8 days started 4 hrs prior to viral infection relative to control; type: organism-based, Mesocricetus auratus; design: route oral; settings: in vivo
[30] = test system: Yellow fever virus; test: Antiviral activity against 10^2 CCID50 Yellow fever virus Jimenez infected in syrian golden hamster assessed as serum ALT level at 10 mg/kg/day, po administered twice daily for 8 days started 4 hrs prior to viral infection; type: functional
[31] = test system: Yellow fever virus; test: Antiviral activity against 10^2 CCID50 Yellow fever virus Jimenez infected in syrian golden hamster assessed as mean day of death […] at 50 mg/kg/day, po administered twice daily for 8 days started 4 hrs prior to viral infection relative to control; type: functional

In the case of `NC(=O)c1nccn([C@@H]2O[C@H](CO)[C@@H](O)[C@H]2O)c1=O`, the Time [1] is reported as >21 days, the EC50 [2] is reported as 1080 µM and the EC50 [3] is reported as 1800 µM. The selectivity ratio [4] was > 3.6, the EC50 [5] was 2630 µM and the Activity [6] was 154 IU/L. For the same compound, the Activity [7] was “Active”, the Time [8] was 8 days and the CC50 [9] was > 4000 µM. The Activity [10] was “Active”, the EC90 [11] was 1110 µM and the Activity [12] was 85 IU/L. The Activity [13] was 0.2 g.

`NC(=O)c1nc(F)c[nH]c1=O` [FAVIPIRAVIR] gave an Activity [14] of -2.9 g, an Activity [15] of -7.3 g and an Activity [16] of 5.2 g. The Activity [17] was -0.3 g, the Activity [18] was “Non-toxic” and the selectivity ratio [4] was > 19. The Activity [19] was -3 g, the Activity [20] was 5.3 g and the CC50 [9] was > 6370 µM. It also gave an Activity [21] of -2.8 g, an Activity [22] of -18.5 g and an Activity [23] of 2.2 g. The Activity [24] was -4.1 g, the Activity [25] was -4.5 g and the Activity [26] was 2.2 g. For the same compound, the Activity [27] was 0 g.

In the case of `NC(=O)c1ncn([C@@H]2O[C@H](CO)[C@@H](O)[C@H]2O)n1` [RIBAVIRIN], the EC50 [2] is reported as 28 µM, the selectivity ratio [4] is reported as > 6 and the CC50 [9] is reported as > 4100 µM. The Activity [28] was “Active”, the EC90 [11] was 690 µM and the Activity [29] was 2.4 g. The Activity [30] was 103 IU/L and the Time [31] was >21 days.
